Screens (PubChem)
ADAM10 inh: human ADAM10 inhibitors, primary screen, biochemical, QFRET, HTS; Disintegrin and metalloproteinase domain-containing protein 10 (Homo sapiens), O14672; recombinant ADAM10, EDANS/DABCYL FRET peptide cleavage, 3 h; inhibition, % at 7 µM; 0.62% of 370,000 active;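 active means inhibition above a per-campaign cutoff equal to the mean of compounds falling between control-based bounds plus 3 SD, cut at about 20% in these data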
Arrestin-AP2 inh: inhibitors of beta-arrestin/AP2 binding, primary screen, biochemical, GPCR trafficking, flow cytometry; inhibition, % at 10 µM; beta-arrestin 1 C-terminal peptide binding to AP2 beta2-adaptin appendage (human); FITC-arrestin peptide / GST-AP2 beads; AP2 beta2 appendage carries R879A mutation; 0.31% of 340,000 active;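 active means inhibition above a set limit, near 3 SD of compounds lacking own fluorescence, cut at about 54% in these data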
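System: GST-AP2 R879A glutathione beads; medium: PBS, Tween 20 0.05%, BSA 0.1%; reagent: fluorescein-tagged arrestin peptide at 50 nM final; schedule: pre-incubation 12 min, peptide binding 1 h, room temperature; detection: flow cytometry, FL1 (488/535 nm); read-out: inhibition as reduced fluorescein signal on beads, percent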
ADAM17 inh: ADAM17 inhibitors, primary screen, biochemical, QFRET | Disintegrin and metalloproteinase domain-containing protein 17 (Homo sapiens), P78536 | recombinant ADAM17, EDANS/DABCYL FRET peptide cleavage | inhibition, % at 6.95 µM | 0.83% of 370,000 active;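 active means inhibition above the mean of compounds lying between control limits plus 3 SD, set per campaign, cut at about 8.5% in these data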
Target sequence (P78536 215-824 limits assumed): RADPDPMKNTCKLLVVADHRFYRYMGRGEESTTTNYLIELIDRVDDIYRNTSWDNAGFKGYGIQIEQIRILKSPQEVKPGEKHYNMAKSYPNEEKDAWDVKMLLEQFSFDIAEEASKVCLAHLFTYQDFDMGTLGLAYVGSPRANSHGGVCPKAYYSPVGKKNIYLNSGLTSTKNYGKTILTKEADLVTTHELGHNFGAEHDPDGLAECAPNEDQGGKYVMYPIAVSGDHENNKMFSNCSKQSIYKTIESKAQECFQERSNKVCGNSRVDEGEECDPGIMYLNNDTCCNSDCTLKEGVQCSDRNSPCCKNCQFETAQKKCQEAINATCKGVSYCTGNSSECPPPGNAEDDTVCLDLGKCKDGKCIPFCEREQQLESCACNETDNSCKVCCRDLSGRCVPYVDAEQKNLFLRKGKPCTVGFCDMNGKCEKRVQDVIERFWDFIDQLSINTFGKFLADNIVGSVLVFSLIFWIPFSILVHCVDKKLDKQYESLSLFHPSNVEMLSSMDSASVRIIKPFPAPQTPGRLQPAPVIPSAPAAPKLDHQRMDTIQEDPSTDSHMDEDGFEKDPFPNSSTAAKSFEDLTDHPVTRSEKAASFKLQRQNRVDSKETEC
CendR NRP1 mod: modulators of CendR peptide binding to NRP-1, primary screen, biochemical, fluorescence polarization, uHTS. Neuropilin-1 (Homo sapiens), O14786. FAM-RPARPAR peptide binding to NRP-1. inhibition, % at 25 µM. 0.85% of 360,000 active. AID 602438, 2012;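 active means inhibition or corrected inhibition above about 18%, plus a signal ratio from 0.5 to 1.5, limit read from the data, passing the limit was not always enough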
FAS TE block: FAS thioesterase domain inhibitors, primary screen, biochemical, fluorescence intensity, uHTS. inhibition, % at 15 µM. recombinant FAS-TE, OMFH fluorogenic substrate, fluorescence endpoint. 0.67% of 360,000 active. Fatty acid synthase (Homo sapiens), P49327;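 active means compounds whose normalised, plate-corrected inhibition of enzyme fluorescence in the single-dose primary screen is 50% or more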
CaV13 FRET inh: Disruptors of the CACNA1D IQ motif to Ca2+-dependent inactivation inhibitor domain association, primary screening, Förster resonance energy transfer in intact living …; inhibition, % at 12.3 µM; AID 743397; HEK cells, CFP/YFP FRET ICDI-IQ, plate reader, 10 min; percent FRET-ratio fall versus neutral wells; 0.098% of 340,000 active;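 active means mean replicate inhibition of at least 30% and at least 1% of replicates passing that level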
Arr-AP2 CP1: inhibitors of arrestin peptide binding to AP2, confirmation, biochemical, cherry pick 1, flow cytometry beads; shares compounds with Arrestin-AP2 inh; GST-AP2 beads, FITC arrestin peptide binding; GST-fused beta2-adaptin appendage, R879A mutant; inhibition, % at 10 µM; 2% of 1,300 active; AID 504908, 2011;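 active means inhibition above a set limit, roughly 3 SD of non-fluorescent compound noise, cut at about 38% in these data; inactive means inhibition at or below that limit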;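 further: loss of bead fluorescence from 50 nM FITC arrestin peptide bound to appendage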
GST GSH counter: GST-fluorescein capture on glutathione beads, confirmation, artefact control for arrestin-AP2 inhibitor project, biochemical, cherry pick 1, flow cytometry; shares compounds with Arrestin-AP2 inh; GST-fluorescein binding to GSH beads, fluorescence, counter-screen; inhibition, % at 10 µM; 2% of 1,300 active; AID 588338, 2011;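 active means inhibition above 50%, about 3 SD of the inhibition seen with non-fluorescent compounds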;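 further: fluorescein maleimide labelled GST captured on 4 micron glutathione beads; higher means more loss of bead fluorescence from quenching or blocked binding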
Large screens that a line does not name were inactive (follow-up assays come after a bar, where shown). A selection: hits, their analogues and other compounds. The true share with any hit is near 2.9%.

Cc1cc(NC(=O)c2ccc(C)s2)n(-c2nc3ccccc3[nH]2)n1	none | Arr-AP2 CP1 inactive | GST GSH counter inactive
COc1cc2c(cc1NC(=O)CSc1ccc(C)cc1)oc1ccccc12	none | Arr-AP2 CP1 inactive | GST GSH counter inactive
C#Cc1cccc(NC(=O)Cc2cccs2)c1	Arrestin-AP2 inh 56 | Arr-AP2 CP1 inactive | GST GSH counter inactive
COCCNc1nc(C)cc(-c2cc(-c3ccc(Cl)cc3)on2)n1	none (no result: Arrestin-AP2 inh)
O=C(Nc1ccccc1[N+](=O)[O-])C1COc2ccccc2O1 (stereo not given)	Arrestin-AP2 inh 56 | Arr-AP2 CP1 inactive | GST GSH counter inactive
O=C(N/N=C/c1cccc([N+](=O)[O-])c1)C1COc2ccccc2O1 (stereo not given)	Arrestin-AP2 inh 58 | Arr-AP2 CP1 inactive | GST GSH counter inactive
CCOC(=O)N1CCN(C(=O)C2CCN(C(=O)c3ccc([N+](=O)[O-])cc3)CC2)CC1	none
O=C(CC(=O)c1ccccc1)Nc1ccc(Cl)cc1	none | Arr-AP2 CP1 inactive | GST GSH counter inactive
CCOC(=O)c1cc(=O)nc(N)s1	none (no result: Arrestin-AP2 inh)
Cc1cc(OCC(=O)Nc2nccs2)c2c(C)cc(=O)oc2c1	Arrestin-AP2 inh 60 | Arr-AP2 CP1 inactive | GST GSH counter inactive
O=C(CCCC(=O)Nc1cccnc1)Nc1cccnc1	Arrestin-AP2 inh 81.5 (no result: CaV13 FRET inh) | Arr-AP2 CP1 inactive
COc1ccc(-c2onc(C)c2-c2cnn(-c3ccccc3)c2)c(O)c1C	none
COC(=O)c1ccc(NC(=O)CN2C(=O)C3C4C=CC(C4)C3C2=O)cc1 (stereo not given)	Arrestin-AP2 inh 59.1 | Arr-AP2 CP1 inactive | GST GSH counter inactive
COC(=O)N1CCC[C@H]1c1cccc2[nH]cc(C)c12	none (no result: Arrestin-AP2 inh, CendR NRP1 mod, FAS TE block, CaV13 FRET inh)
CC(=O)OC(COc1ccccc1)Cn1cnc2ccccc21 (stereo not given)	Arrestin-AP2 inh 54.7 | Arr-AP2 CP1 inactive | GST GSH counter inactive
Cc1cccc(C)c1NC(=O)C1C2C=CC(C2)C1C(=O)NCc1ccccn1 (stereo not given)	none
CCOC(=O)c1cc2c(ccn2C)n1Cc1ccc(Cl)cc1	Arrestin-AP2 inh 54.3 | Arr-AP2 CP1 inactive | GST GSH counter inactive
CC(C)Cn1c(N)c(C(=O)COC(=O)c2ccc(F)cc2)c(=O)n(C)c1=O	none | Arr-AP2 CP1 inactive | GST GSH counter inactive
COc1ccc(NC(=O)c2cc(-c3ccccc3Cl)on2)cc1	none
C/C(=N\NC(=O)c1ccc(CSc2nncn2C)cc1)c1ccc2ccccc2c1	Arrestin-AP2 inh 55.0 | Arr-AP2 CP1 inactive | GST GSH counter inactive
C=CC[C@@H]1NN2C(=O)[C@@H](CCc3ccccc3)[C@@H]3c4ccccc4C=NN3[C@@H]2c2ccccc21	none (no result: Arrestin-AP2 inh, CendR NRP1 mod, FAS TE block, CaV13 FRET inh)
N=c1c2cn[nH]c2nc(SCC(=O)c2ccc(Br)cc2)n1-c1ccc(Br)cc1	Arrestin-AP2 inh 74.0 | Arr-AP2 CP1 inactive | GST GSH counter inactive
COc1ccccc1N1CCN(C(=O)CSc2ncnc3scc(-c4ccccc4)c23)CC1	Arrestin-AP2 inh 60.3 | Arr-AP2 CP1 inactive | GST GSH counter inactive
CC(=O)c1c(C)[nH]c(C(=O)OCC(=O)NCc2ccc(Cl)cc2)c1C	none
COc1cc2c(cc1NC(=O)C(C)NCc1ccccc1)oc1ccccc12 (stereo not given)	none | Arr-AP2 CP1 inactive | GST GSH counter inactive
COc1ccc(S(=O)(=O)NCC2CCCN(Cc3cccc(C(C)=O)c3)C2)cc1 (stereo not given)	Arrestin-AP2 inh 62 | Arr-AP2 CP1 inactive | GST GSH counter inactive
COc1ccc(NC(=O)CCN2C(=O)c3cccc([N+](=O)[O-])c3C2=O)cc1	none
O=S(=O)(CCc1nc2ccccc2o1)c1ccc(Cl)c(Cl)c1	Arrestin-AP2 inh 90.9 (no result: CaV13 FRET inh) | Arr-AP2 CP1 inactive | GST GSH counter inactive
FC(F)c1nc2nc(Cl)c(Cl)nc2[nH]1	none (no result: Arrestin-AP2 inh)
NC(=O)NCC(c1ccccc1)C1CCCCC1 (stereo not given)	Arrestin-AP2 inh 61.4 | Arr-AP2 CP1 inactive | GST GSH counter inactive
O=C(NC1CCCCCC1)c1cc(S(=O)(=O)N2CCOCC2)ccc1N1CCCCC1	none | Arr-AP2 CP1 inactive | GST GSH counter inactive
COc1ccc(NS(=O)(=O)c2cccc(NC(=O)c3ccc(Cl)nc3)c2)cc1	none
Brc1cccc(CNCc2cccs2)c1	Arrestin-AP2 inh 55 | Arr-AP2 CP1 inactive | GST GSH counter inactive
CC1(C(=O)NCc2ccc3c(c2)OCO3)CCN1C(=O)Cc1ccc(Cl)cc1Cl (stereo not given)	none (no result: Arrestin-AP2 inh)
Cc1ccc(C(=O)OCC(=O)NC2CCCC(C)C2C)cc1S(=O)(=O)N1CCCCC1 (stereo not given)	none
COc1ccc(S(=O)(=O)N2CCCC(C(=O)N3CCCC3)C2)cc1OC (stereo not given)	Arrestin-AP2 inh 69.1 (no result: CaV13 FRET inh) | Arr-AP2 CP1 inactive | GST GSH counter inactive
COc1cc2c(cc1NC(=O)COC(=O)c1ccc(C(C)(C)C)cc1)oc1ccccc12	none | Arr-AP2 CP1 inactive | GST GSH counter inactive
COCCN1C(=O)c2ccccc2C1c1nc2ccccc2[nH]1 (stereo not given)	none (no result: Arrestin-AP2 inh)
O=C1CCCC2=C1C(c1cccs1)Nc1ccccc1N2 (stereo not given)	Arrestin-AP2 inh 70.1 | Arr-AP2 CP1 inactive | GST GSH counter inactive
CCCCCOc1ccc(NC(=O)CSc2cccc3cccnc23)cc1	Arrestin-AP2 inh 107 | Arr-AP2 CP1 inactive | GST GSH counter inactive
O=C(NNC(=S)NC(=O)c1ccc(Br)cc1)c1cccc([N+](=O)[O-])c1	none
CCOC(=O)c1csc(NC(=O)CCS(=O)(=O)c2ccc(Cl)cc2)n1	none (no result: Arrestin-AP2 inh)
Cc1ccccc1NC(=O)C1COc2ccccc2O1 (stereo not given)	none
CCn1c(C(=O)NCCCc2ccccc2)cc2sccc21	Arrestin-AP2 inh 58.1 | Arr-AP2 CP1 inactive | GST GSH counter inactive
O=C(Nc1ccc(NC(=S)NC(=O)c2ccccc2Cl)cc1)c1cccc(Cl)c1	Arrestin-AP2 inh 59.1 (no result: CaV13 FRET inh) | Arr-AP2 CP1 inactive | GST GSH counter inactive
